Results published in ChEMBL document CHEMBL6083207, “Design, synthesis and biological evaluation of a novel PSMA-PI3K small molecule drug conjugate” (RSC Med Chem, 2024).

Key:
LNCaP = assay: Antiproliferative activity against PSMA-positive human LNCaP cells incubated for 72 hrs by Cell Titer Glo assay; assay type: functional, cell-based
Summary of the method: (§1)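 Cells grown in RPMI 1640 with 10% FBS, seeded at 3 × 10^3 per well and left overnight, then exposed to a range of compound concentrations for 72 h. Viability read by CellTiter-Glo luminescence after 2 min shaking and 10 min at room temperature. IC50 calculated from the curves; mean of n = 3.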

[1] = Selectivity ratio of IC50 for PSMA-negative human PC-3 cells to IC50 for PSMA-positive human LNCaP cells; assay type: functional
Summary of the method: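 Ratio of PC3 IC50 to LNCaP IC50, both from 72 h CellTiter-Glo viability assays.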

[2] = Toxicity in Balb/c athymic nude mouse xenografted with human 22Rv1 cells assessed as drug tolerance at 10 to 20 mg/kg, ip qd measured for 22 days; assay type: organism-based; details: in vivo, 528 h, dose 10-20 mg/kg, time 22 day
Summary of the method: (§2)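 Male Balb/c athymic nude mice, 8–10 weeks old. Tumour cells taken from 22Rv1 donor tumours (grown to 1000 mm3) and implanted at 2 × 10^6 per mouse, subcutaneously in the right flank. Randomized at about 100 mm3. Compound given ip once daily in saline with 1% PEG400; vehicle group received the same. Tumour volume (1/2 × L × W2) and body weight measured twice weekly.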

[3] = Selectivity ratio of IC50 for PSMA-negative human PC3 cells to IC50 for PSMA-positive human 22Rv1 cells
CWR22R [4] = assay: Antiproliferative activity against PSMA-positive human 22Rv1 cells incubated for 72 hrs by Cell Titer Glo assay; assay type: functional, cell-based; details: 22Rv1, 72 h; summary of the method: as §1
PC-3 = assay: Antiproliferative activity against PSMA-negative human PC-3 cells incubated for 72 hrs by Cell Titer Glo assay; assay type: functional, cell-based; details: PC-3, 72 h; summary of the method: as §1
22Rv1 [5] = assay: Inhibition of PI3K in human 22Rv1 cells assessed as reduction in phosphorylation of AKT at S473 incubated for 3 hrs by Western blot analysis; assay type: cell-based; details: dose <= 10.0 µM
Summary of the method: (§3)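 22Rv1 cells treated at the stated concentrations for 3 h and lysed in RIPA buffer with protease and phosphatase inhibitors. 25 μg protein separated by SDS-PAGE and blotted to PVDF. Probed overnight at 4 °C for phospho- and total mTOR, AKT (Ser473) and S6RP, with β-actin as loading control. Detected by ECL chemiluminescence.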

CWR22R [6] = assay: Antitumor activity against human 22Rv1 cells xenografted in Balb/c athymic nude mouse administered intraperitoneally once daily measured for 22 days; details: dose 10-20 mg/kg, route ip, time 22.0 day; summary of the method: as §2
CWR22R [7] = assay: Antitumor activity against human 22Rv1 cells xenografted in Balb/c athymic nude mouse at 20 mg/kg, ip qd measured for 22 days relative to control; assay type: functional; details: 22Rv1, 528 h, time 22 day, read-out: TGI; summary of the method: as §2
CWR22R [8] = assay: Induction of cell cycle arrest in human 22Rv1 cells assessed as accumulation at G0/G1 phase incubated for 24 hrs by flow cytometry; assay type: functional, cell-based; details: dose <= 10.0 µM
Summary of the method: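 1 × 10^5 22Rv1 cells treated at several concentrations for 24 h, then fixed in ice-cold 70% ethanol. Stained with PI/RNase and analysed by flow cytometry with 488 nm excitation to give the percentage of cells in each cycle phase.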

[9] = molecular target: Phosphatidylinositol 4,5-bisphosphate 3-kinase catalytic subunit alpha isoform (Homo sapiens, UniProt P42336); assay: Inhibition of PI3Kalpha (unknown origin)
Chain of Phosphatidylinositol 4,5-bisphosphate 3-kinase catalytic subunit alpha isoform (P42336 whole entry, canonical isoform): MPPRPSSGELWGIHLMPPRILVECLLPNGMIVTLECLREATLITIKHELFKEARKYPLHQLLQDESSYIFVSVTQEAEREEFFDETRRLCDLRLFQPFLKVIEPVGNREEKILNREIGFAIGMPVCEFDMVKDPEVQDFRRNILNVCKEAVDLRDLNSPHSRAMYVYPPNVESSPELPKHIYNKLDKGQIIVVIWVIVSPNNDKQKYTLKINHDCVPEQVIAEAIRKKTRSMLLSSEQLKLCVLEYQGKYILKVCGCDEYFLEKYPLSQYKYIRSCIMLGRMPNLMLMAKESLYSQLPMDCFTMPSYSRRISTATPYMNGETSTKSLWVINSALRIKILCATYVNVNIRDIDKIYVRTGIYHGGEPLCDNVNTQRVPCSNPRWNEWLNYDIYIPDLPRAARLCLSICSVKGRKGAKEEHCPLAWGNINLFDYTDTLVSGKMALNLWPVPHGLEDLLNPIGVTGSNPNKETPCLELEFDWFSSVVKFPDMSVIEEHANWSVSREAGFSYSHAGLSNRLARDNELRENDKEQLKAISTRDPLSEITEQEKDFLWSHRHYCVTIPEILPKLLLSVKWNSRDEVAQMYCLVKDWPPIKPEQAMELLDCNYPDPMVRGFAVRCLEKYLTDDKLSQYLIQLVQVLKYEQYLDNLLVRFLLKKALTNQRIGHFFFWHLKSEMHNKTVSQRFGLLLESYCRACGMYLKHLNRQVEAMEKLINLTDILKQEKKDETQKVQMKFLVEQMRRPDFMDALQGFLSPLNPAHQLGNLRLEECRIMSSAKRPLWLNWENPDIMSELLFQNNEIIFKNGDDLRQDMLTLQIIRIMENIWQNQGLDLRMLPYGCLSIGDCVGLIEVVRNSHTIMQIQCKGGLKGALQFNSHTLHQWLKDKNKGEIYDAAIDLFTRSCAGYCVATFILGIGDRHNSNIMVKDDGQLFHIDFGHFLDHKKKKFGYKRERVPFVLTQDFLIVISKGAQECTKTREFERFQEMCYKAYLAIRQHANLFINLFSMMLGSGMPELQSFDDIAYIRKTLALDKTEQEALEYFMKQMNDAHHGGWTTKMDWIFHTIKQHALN

[10] = Toxicity in Balb/c athymic nude mouse xenografted with human 22Rv1 cells assessed as body weight change at 10 to 20 mg/kg, ip qd measured for 22 days; assay type: organism-based; details: in vivo, 528 h, dose 10-20 mg/kg, time 22 day; summary of the method: as §2
22Rv1 [11] = assay: Inhibition of PI3K in human 22Rv1 cells assessed as reduction in phosphorylation of mTOR incubated for 3 hrs by Western blot analysis; assay type: cell-based; details: dose <= 10.0 µM; summary of the method: as §3
22Rv1 [12] = assay: Inhibition of PI3K in human 22Rv1 cells assessed as reduction in phosphorylation of S6RP incubated for 3 hrs by Western blot analysis; assay type: cell-based; details: dose <= 10.0 µM; summary of the method: as §3

IC50 (LNCaP)	IC50 (PC-3)	IC50 [9]	SMILES	Ratio IC50 [1]	Activity [2]	Ratio IC50 [3]	IC50 (CWR22R [4])	inhibition (22Rv1 [5])	Activity (CWR22R [6])	inhibition in vivo at 20 mg/kg (CWR22R [7])	Activity (CWR22R [8])	Activity [10]	inhibition (22Rv1 [11])	inhibition (22Rv1 [12])
> 100 µM			NCCCC[C@H](NC(=O)N[C@@H](CCC(=O)O)C(=O)O)C(=O)O											
1.08 µM	57.8 µM	0.0004 µM	COc1ncc(-c2cc(OCCCC(=O)NC[C@H]3CC[C@@H](C(=O)N[C@@H](Cc4ccc5ccccc5c4)C(=O)NCCCC[C@H](NC(=O)N[C@@H](CCC(=O)O)C(=O)O)C(=O)O)CC3)c3ncnc(C)c3c2)cc1NS(=O)(=O)c1ccc(F)cc1F	54	Non-toxic	6	9.68 µM	Dose-dependent-effect	Dose-dependent-effect	53%	Dose-dependent-effect	Non-toxic	Dose-dependent-effect	Dose-dependent-effect
